Measured values collected from several papers.
Lines come from different studies, so protocols differ.
Target: Inhibitor of nuclear factor kappa-B kinase subunit epsilon (IKBKE, Homo sapiens, UniProt Q14164)
Concentration: 1 µM
Sequence (Q14164 1-716, as in one of the studies): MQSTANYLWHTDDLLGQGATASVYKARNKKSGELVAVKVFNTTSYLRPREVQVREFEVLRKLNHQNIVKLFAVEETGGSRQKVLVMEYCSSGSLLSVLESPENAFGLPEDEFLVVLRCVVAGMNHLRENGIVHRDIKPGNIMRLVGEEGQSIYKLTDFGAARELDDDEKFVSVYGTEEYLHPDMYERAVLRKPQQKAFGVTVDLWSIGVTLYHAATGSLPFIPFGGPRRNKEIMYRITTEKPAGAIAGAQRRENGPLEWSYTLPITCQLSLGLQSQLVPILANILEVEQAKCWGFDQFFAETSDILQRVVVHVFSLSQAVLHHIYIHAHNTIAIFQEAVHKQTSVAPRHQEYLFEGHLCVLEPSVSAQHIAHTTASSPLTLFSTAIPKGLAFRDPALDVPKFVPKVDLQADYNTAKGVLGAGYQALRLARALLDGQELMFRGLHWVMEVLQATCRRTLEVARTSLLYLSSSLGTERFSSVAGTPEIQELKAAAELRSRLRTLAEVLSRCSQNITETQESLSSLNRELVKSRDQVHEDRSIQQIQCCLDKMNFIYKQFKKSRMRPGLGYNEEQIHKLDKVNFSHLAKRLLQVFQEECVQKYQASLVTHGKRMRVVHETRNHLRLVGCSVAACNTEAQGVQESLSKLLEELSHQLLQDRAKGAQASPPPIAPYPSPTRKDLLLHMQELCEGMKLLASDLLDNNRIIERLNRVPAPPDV

CCC(=O)N[C@@H]1CC[C@H](C(=O)N(C)c2ccc(-c3nc4ccccc4o3)cc2)C1
remaining binding (cell-free assay, competition with immobilised ligand): 60%

C[C@@H]1CCN(c2nccc(-c3cnn4ncccc34)n2)C1
remaining binding (binding): 82%

CNC(=O)[C@@H]1CC[C@@H](n2c(-c3ccc4cnccc4c3)nc3ccc(C(=O)NCc4cccc(C(N)=O)c4)cc32)C1
remaining binding (binding, competition with immobilised ligand): 98%

CN(C)CC#Cc1ccc(OCCCc2sc(N3CCc4cccc(C(=O)Nc5nc6ccccc6s5)c4C3)nc2C(=O)O)c(F)c1
remaining binding (cell-free assay, competition with immobilised ligand): 100%

CN(C)c1nccc(-c2cnn3ncccc23)n1
remaining binding (binding): 89%

C=CC(=O)N1CCC(C(=O)NCC(=O)N2CCN(c3nc(-c4cnc(N)nc4C(F)F)nc(N4CCOCC4)n3)CC2)CC1
remaining binding (binding, competition with immobilised ligand): 71%

O=C(Nc1c[nH]nc1C(=O)NC1CCNCC1)c1cc(F)cc(F)c1
remaining binding (binding, competition with immobilised ligand): 100%

CC1CCCN1c1nccc(-c2cnn3ncccc23)n1 (centres unmarked)
remaining binding (binding): 100%

O=C(c1ccc(Nc2ncc(Cl)c(-c3ccc(Cl)s3)n2)cc1)N1CCC(N2CCCC2)CC1
remaining binding (binding, competition with immobilised ligand): 7.7%

CCS(=O)(=O)c1cc2cc(C[C@@](O)(CC(C)(C)c3ccc(F)cc3C(N)=O)C(F)(F)F)[nH]c2cn1
remaining binding (cell-free assay, competition with immobilised ligand): 83%

CN(c1nccc(-c2cnn3ncccc23)n1)C1CC1
remaining binding (binding): 100%

CC1=C(C#N)[C@@H](c2ccc3[nH]nc(C)c3c2)C(C#N)=C(c2ccc(Cl)cc2)N1
remaining binding (cell-free assay, competition with immobilised ligand): 100%

Cc1cnn2ncc(-c3ccnc(N(C)C)n3)c2c1
remaining binding (binding): 96%

Cc1cnc(Nc2ccc(C(=O)N3CCC(N4CCCC4)CC3)cc2)nc1-c1cc2ccccc2s1
remaining binding (binding, competition with immobilised ligand): 18%

N[C@@H]1CCN(c2nccc(-c3cnn4ncccc34)n2)C1
remaining binding (binding): 100%

CCN1CCN(Cc2ccc(C(=O)Nc3ccc(C)c(Oc4ccc5c(c4)CC(=O)N5)c3)cc2C(F)(F)F)CC1
remaining binding (binding, competition with immobilised ligand): 100%

O=C(NCc1ncc(C(F)(F)F)cc1Cl)c1ccc2c(c1)C1(CCS(=O)(=O)CC1)[C@H](C1CC1)N2S(=O)(=O)c1ccc(F)cc1
remaining binding (cell-free assay, competition with immobilised ligand): 77%

O=C(c1ccc(Nc2ncc(Cl)c(-c3cc4ccccc4s3)n2)cc1)N1CCC(N2CCCC2)CC1
remaining binding (binding, competition with immobilised ligand): 21%

CNC(=O)Nc1ccc2c(c1)CC[C@@]21OC(=O)N(CC(=O)N(Cc2ccc(F)cc2)[C@@H](C)C(F)(F)F)C1=O
remaining binding (cell-free assay, competition with immobilised ligand): 51%

COc1cnc(Nc2cccc(S(N)(=O)=O)c2)nc1N1CCN(c2ccccc2)CC1
remaining binding (binding, competition with immobilised ligand): 57%
